Consider 15 compounds from ChEMBL document CHEMBL4024747, “Design, Synthesis, and Biological Activities of Vibsanin B Derivatives: A New Class of HSP90 C-Terminal Inhibitors” (J Med Chem, 2017).

The source made the active and inactive calls. The calls are words filed in the database; no cut-off is given here.

As a reminder, the IC50 is the concentration that inhibits the measured activity by half. In general, inhibition refers to how much of the control response was suppressed.

One series deals with SMMC-7721. In words: Antiproliferative activity against human SMMC7721 cells assessed as reduction in cell viability after 48 hrs by MTT assay. In kind it is functional, cell-based. The following applies: SMMC-7721, 48 h.
For series [1], the target named is Luciferin 4-monooxygenase (Photinus pyralis) (UniProt P08659). In words: Inhibition of firefly luciferase activity using luciferin substrate at 10 uM after 30 mins by luminescence assay.
The species entered for another series is Oryctolagus cuniculus. In words: Inhibition of HSP90 in rabbit reticulocyte lysate assessed as decrease in HSP90-dependant refolding of firefly luciferase at 10 uM after 30 mins by luciferase gene based assay. In outline:
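Firefly luciferase heat-denatured at 41 °C for 10 min, then added with rabbit reticulocyte lysate to compounds at 10 μM. Renaturation at room temperature for 3 h; luciferin substrate added and luminescence read. Refolding expressed relative to DMSO; novobiocin at 500 μM as reference. Three independent experiments.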

In a further series the test system is SW480. Briefly: Antiproliferative activity against human SW480 cells assessed as reduction in cell viability after 48 hrs by MTT assay. The format is functional, cell-based. The following applies: SW480, 48 h. (In general: Tetrazolium dyes change colour on reduction, which living cells bring about.)
For a further series, the system named is A549. Briefly: Antiproliferative activity against human A549 cells assessed as reduction in cell viability after 48 hrs by MTT assay. The format is functional, cell-based. To be noted: A549, 48 h.
The subject of another series is HL-60. Briefly: Antiproliferative activity against human HL60 cells assessed as reduction in cell viability after 48 hrs by MTT assay. In kind it is functional, cell-based. To be noted: HL-60, 48 h.
In another series the test system is MCF7. In words: Antiproliferative activity against human MCF7 cells assessed as reduction in cell viability after 48 hrs by MTT assay. The following applies: MCF7, 48 h. The format is functional, cell-based.
Series [2] can be described thus: Stability of compound in pH 7.4 PBS at 37 degreeC after 12 hrs by HPLC analysis. In kind it is physicochemical. The following applies: buffer, pH 7.4, 12 h. In short, it runs like this:
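Solution stability determined by HPLC after incubation in PBS pH 7.4 at 37 °C for 12 h.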

Series [3] has as its target Heat shock protein HSP 90-beta (Homo sapiens) (UniProt P08238). In words: Binding affinity to human FLAG-tagged HSP90beta middle domain expressed in human 293T cells at 30 uM by Western blot analysis. In kind it is cell-based. In short, it runs like this: (§1)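 Flag-tagged full-length HSP90β and its NTD, MD and CTD constructs expressed by transfection in 293T cells; lysates incubated with 30 μM biotin-ViB, captured on streptavidin-agarose beads, bound protein detected by Western blot.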
For orientation: In western blotting, separated proteins are transferred to a membrane and probed.

The target is the same in series [4]. In words: Binding affinity to human FLAG-tagged HSP90beta N-terminal domain expressed in human 293T cells at 30 uM by Western blot analysis. In kind it is cell-based. In outline: as §1
Series [5] has the same target. Briefly: Binding affinity to human FLAG-tagged HSP90beta C-terminal domain expressed in human 293T cells at 30 uM by Western blot analysis. In kind it is cell-based. In short, it runs like this: as §1
Series [6] has the same target. Briefly: Binding affinity to human recombinant His-tagged HSP90beta-CTD expressed in Escherichia coli BL21(DE3) at 80 uM after 2 hrs by Western blot analysis.
For series [7] the target is unchanged. In words: Binding affinity to human recombinant His-tagged HSP90beta-CTD expressed in Escherichia coli BL21(DE3) at 80 uM after 2 hrs in presence of ViB-4-OH by Western blot analysis.
The target is the same in series [8]. In words: Binding affinity to human recombinant His-tagged HSP90beta-CTD expressed in Escherichia coli BL21(DE3) at 80 uM after 2 hrs in presence of 18-fluro vibsanin B by Western blot analysis.
Series [9] has the same target. Briefly: Binding affinity to human recombinant His-tagged HSP90beta-CTD expressed in Escherichia coli BL21(DE3) at 80 uM after 2 hrs in presence of vibsanin B by Western blot analysis.
For a further series, the species on record is Danio rerio. Briefly: Toxicity in 3 days post fertilized zebrafish embryo assessed as changes in embryonic phenotypes at 4 to 16 uM after 12 hrs. To be noted: in vivo.
The subject of another series is SK-BR-3. In words: Antiproliferative activity against human SKBR3 cells assessed as reduction in cell viability after 48 hrs by MTT assay. The format is functional, cell-based. To be noted: SK-BR-3, 48 h.
Another series deals with HepG2. Briefly: Antiproliferative activity against human HepG2 cells assessed as reduction in cell viability after 48 hrs by MTT assay. The format is functional, cell-based. To be noted: HepG2, 48 h.
In another series the test system is BT-474. In words: Antiproliferative activity against human BT474 cells assessed as reduction in cell viability after 48 hrs by MTT assay. In kind it is functional, cell-based. The following applies: BT-474, 48 h.
The next series relates to BEAS-2B. Briefly: Cytotoxicity against human BEAS2B cells assessed as reduction in cell viability after 48 hrs by MTT assay. The format is cell-based.
The next series deals with Huh-7. Briefly: Antiproliferative activity against human HuH7 cells assessed as reduction in cell viability after 48 hrs by MTT assay. To be noted: Huh-7, 48 h. The format is functional, cell-based.
In the next series the test system is MDA-MB-468. In words: Antiproliferative activity against human MDA-MB-468 cells assessed as reduction in cell viability after 48 hrs by MTT assay. The format is functional, cell-based. The following applies: MDA-MB-468, 48 h.
Another series relates to HeLa. Briefly: Antiproliferative activity against human HeLa cells assessed as reduction in cell viability after 48 hrs by MTT assay. The format is functional, cell-based.
For another series, the system named is AGS. Briefly: Antiproliferative activity against human AGS cells assessed as reduction in cell viability after 48 hrs by MTT assay. The format is functional, cell-based.
In series [10] the target is Heat shock protein HSP 90-beta (Homo sapiens) (UniProt P08238). Briefly: Inhibition of recombinant human Biotin-labeled N-terminal His/Avi-tagged HSP90beta C-terminal domain (527 to 724 residues) expressed in Escherichia coli interaction with GST-tagged Cyp40 at 500 uM after 30 mins by Alphascreen assay. In outline:
(§2)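 AlphaScreen assay: biotin-labelled HSP90β C-terminus (aa 527–724) mixed with GST-Cyp40 and compound (1–100 μM; novobiocin 500 μM) for 30 min at room temperature. Glutathione acceptor beads added for 30 min, then streptavidin donor beads for 10 min. Excitation at 680 nm, emission read at 520–620 nm; percent activity calculated against enzyme and background wells.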
In general terms: In Alpha technology, singlet oxygen from a donor bead excites a nearby acceptor bead.

For series [11] the target is unchanged. In words: Inhibition of recombinant human Biotin-labeled N-terminal His/Avi-tagged HSP90beta C-terminal domain (527 to 724 residues) expressed in Escherichia coli interaction with GST-tagged Cyp40 at 1 to 100 uM after 30 mins by Alphascreen assay. In short, it runs like this:
as §2

Sequence of Heat shock protein HSP 90-beta (Homo sapiens) (P08238 whole entry, the tested form may be a part): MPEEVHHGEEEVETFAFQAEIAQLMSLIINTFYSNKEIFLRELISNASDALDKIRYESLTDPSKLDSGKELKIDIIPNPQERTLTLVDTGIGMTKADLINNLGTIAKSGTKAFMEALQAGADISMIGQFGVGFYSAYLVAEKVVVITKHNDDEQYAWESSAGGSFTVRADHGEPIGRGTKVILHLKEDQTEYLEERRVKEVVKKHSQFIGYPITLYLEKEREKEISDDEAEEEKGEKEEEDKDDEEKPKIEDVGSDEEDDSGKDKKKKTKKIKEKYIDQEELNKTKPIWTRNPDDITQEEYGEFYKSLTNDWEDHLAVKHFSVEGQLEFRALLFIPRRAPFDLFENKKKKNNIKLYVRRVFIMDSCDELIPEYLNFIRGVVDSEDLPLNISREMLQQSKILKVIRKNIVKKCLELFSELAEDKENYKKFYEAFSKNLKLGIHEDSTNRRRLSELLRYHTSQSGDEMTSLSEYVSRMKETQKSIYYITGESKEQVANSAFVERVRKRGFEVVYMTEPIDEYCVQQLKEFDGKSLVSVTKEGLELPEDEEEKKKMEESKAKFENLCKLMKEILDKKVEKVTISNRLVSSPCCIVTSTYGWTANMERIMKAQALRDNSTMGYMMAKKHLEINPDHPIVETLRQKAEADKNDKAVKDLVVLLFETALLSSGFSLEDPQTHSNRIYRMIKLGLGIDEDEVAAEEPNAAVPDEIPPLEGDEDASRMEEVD
Sequence of Luciferin 4-monooxygenase (Photinus pyralis) (P08659 whole entry): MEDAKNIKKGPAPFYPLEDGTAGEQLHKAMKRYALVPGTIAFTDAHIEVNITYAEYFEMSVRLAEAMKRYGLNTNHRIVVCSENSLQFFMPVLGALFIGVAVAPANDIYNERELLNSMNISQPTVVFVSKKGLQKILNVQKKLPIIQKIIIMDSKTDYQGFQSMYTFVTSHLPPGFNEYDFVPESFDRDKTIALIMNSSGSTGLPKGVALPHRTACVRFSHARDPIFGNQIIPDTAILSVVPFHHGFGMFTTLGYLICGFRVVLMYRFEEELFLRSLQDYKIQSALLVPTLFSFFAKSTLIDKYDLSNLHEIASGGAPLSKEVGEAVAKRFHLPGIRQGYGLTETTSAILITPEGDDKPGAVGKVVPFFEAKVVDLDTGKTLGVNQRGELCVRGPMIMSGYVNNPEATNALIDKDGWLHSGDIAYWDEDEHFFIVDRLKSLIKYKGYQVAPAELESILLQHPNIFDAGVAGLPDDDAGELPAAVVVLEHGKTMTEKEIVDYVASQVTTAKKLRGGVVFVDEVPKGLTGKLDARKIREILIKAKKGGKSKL

Take `CC(C)=CCC[C@]1(C)/C=C/[C@@H](OC(=O)C=C(C)C)[C@](C)(O)/C=C/C(=O)/C(CN2CCCC2)=C\C1`: the IC50 in the series with SMMC-7721 amounted to 0.14 µM; in the series with SW480 it was 310 nM; in the series on A549, 0.18 µM; in the series with HL-60, 0.16 µM; in the series on MCF7, 0.22 µM. For the same compound, the inhibition result in series [1] was “inactive”. The inhibition in the series filed under Oryctolagus cuniculus is less than 50%.
Regarding `CC(=O)O[C@]1(C)/C=C/C(=O)/C(CO)=C\C[C@](C)(CCC=C(C)C)/C=C/[C@H]1OC(=O)C=C(C)C`, the IC50 in the series with SMMC-7721 is 3.08 µM; in the series with SW480, 2010 nM; with A549, 3.15 µM; with HL-60, 2.37 µM; in the series with MCF7, 2.32 µM. Besides, the inhibition entry in series [1] was “inactive”. For the same compound, the inhibition in the series filed under Oryctolagus cuniculus was less than 50%. Besides, the Stability entry in series [2] is on record as “Stable”.
`C=C1/C=C/C(=O)/C(CO)=C\C[C@](C)(CCC=C(C)C)/C=C/[C@H]1OC(=O)C=C(C)C`: the IC50 was found to be 4.3 µM with SMMC-7721; 2970 nM in the series with SW480; 3.09 µM in the series with A549; 2.81 µM with HL-60; 2.75 µM in the series with MCF7. In addition, the inhibition entry in [1] is “inactive”. Moreover, in the series listed under Oryctolagus cuniculus, the inhibition entry was “Active”. The Stability result in series [2] is reported as “Stable”.
For the compound `CC(C)=CCC[C@]1(C)/C=C/[C@@H](OC(=O)C=C(C)C)[C@](C)(O)/C=C/C(=O)/C(CCl)=C\C1`, the 50% inhibitory concentration (IC50) with SMMC-7721 was determined as 0.84 µM; in the series with SW480 it was 390 nM; in the series on A549, 0.15 µM; in the series with HL-60, 0.16 µM; in the series with MCF7, 0.61 µM. Besides, the inhibition result in series [1] is “inactive”. Moreover, the inhibition entry in the series listed under Oryctolagus cuniculus was “Active”.
Regarding `CC(C)=CCC[C@]1(C)/C=C/[C@@H](OC(=O)C=C(C)C)[C@](C)(O)/C=C/C(=O)/C(COC(=O)CNCc2cn(CCOCCOCCOC(=O)CCCC[C@@H]3SC[C@@H]4NC(=O)N[C@@H]43)nn2)=C\C1`, the outcome in [3], in series [5], in [6] and in series [7] was Active. Besides, the result in series [4], in series [8] and in series [9] was inactive.
As to `CC(C)=CCC[C@]1(C)/C=C/[C@@H](OC(=O)C=C(C)C)[C@](C)(O)/C=C/C(=O)/C(CF)=C\C1`, the half-maximal inhibitory concentration (IC50) was 0.14 to 0.62 µM in the series on SMMC-7721; 330 nM with SK-BR-3; 860 nM in the series with HepG2; 940 nM in the series with BT-474; 770 nM with BEAS-2B; 540 nM with Huh-7. Further, the 50% inhibitory concentration (IC50) in the series with SW480 is 140 to 620 nM; with A549, 0.14 to 0.62 µM; with HL-60, 0.14 to 0.62 µM; in the series on MDA-MB-468, 310 nM; in the series with HeLa, 880 nM; in the series with MCF7, 0.24 µM. The concentration for half-maximal inhibition (IC50) with AGS worked out at 740 nM. Further, the Activity entry in the series listed under Danio rerio was “Toxic”. Further, in series [1], the inhibition result was “inactive”. In addition, in the series filed under Oryctolagus cuniculus, the inhibition entry was “Active”.
For `CC(=O)O[C@@H]1/C=C/[C@@](C)(CCC=C(C)C)C/C=C(/CO)C(=O)/C=C/[C@@]1(C)O`, the IC50 was found to be 9.87 µM with SMMC-7721; 4900 nM in the series on SW480; 8.67 µM in the series on A549; 5.05 µM with HL-60; 7.89 µM in the series with MCF7.
The like results for `CC(C)=CCC[C@]1(C)/C=C/[C@@H](OC(=O)C=C(C)C)[C@](C)(O)/C=C/[C@@H](O)/C(CO)=C\C1` were, in that order, 16.4 µM, 19700 nM, 18.7 µM, 15.9 µM and 17.4 µM.
Turning to `COC/C1=C/C[C@](C)(CCC=C(C)C)/C=C/[C@@H](OC(=O)C=C(C)C)[C@](C)(OC)/C=C/C1=O`, the IC50 with SMMC-7721 worked out at 9.38 µM; in the series with SW480, 14600 nM; in the series with A549, 4.18 µM; in the series with HL-60, 4.05 µM; in the series on MCF7 it was 16.5 µM.
On the same counts, the results for `CC(C)=CCC[C@]1(C)/C=C/[C@@H](OC(=O)C=C(C)C)[C@](C)(O)/C=C/C(=O)/C(C(=O)N2CCOCC2)=C\C1` are 3.68 µM, 2800 nM, 1.67 µM, 3.27 µM and 3.36 µM.
The like results for `CC(C)=CCC[C@]1(C)/C=C/[C@@H](OC(=O)C=C(C)C)[C@](C)(O)CCC(=O)/C(CO)=C\C1` were, in that order, more than 40 µM, more than 40000 nM, more than 40 µM, more than 40 µM and more than 40 µM.
As to `CO[C@@H]1[C@@H](OC(N)=O)[C@@H](O)[C@H](Oc2ccc3c(O)c(NC(=O)c4ccc(O)c(CC=C(C)C)c4)c(=O)oc3c2C)OC1(C)C`, the inhibition result in series [10] and in series [11] was “Active” in each case.
As to `CC(C)=CCC[C@]1(C)/C=C/[C@@H](OC(=O)C=C(C)C)[C@](C)(O)/C=C/C(O)/C(C=O)=C\C1` (stereo not given in full), the half-maximal inhibitory concentration (IC50) in the series on SMMC-7721 was 0.73 µM; with SW480 it was 1430 nM; in the series with A549, 0.57 µM; in the series on HL-60, 0.24 µM; with MCF7, 2.32 µM.
For `CC(C)=CCC[C@]1(C)/C=C/[C@@H](OC(=O)C=C(C)C)[C@](C)(O)/C=C/C(=O)/C(C(=O)N(C(C)C)C(C)C)=C\C1`, the IC50 in the series with SMMC-7721 came to 17.2 µM; in the series with SW480, 16000 nM; in the series on A549, 13.5 µM; with HL-60 it was 12.7 µM; in the series with MCF7 it was 17.2 µM.
As for `CC(C)=CCC[C@]1(C)/C=C/[C@@H](OC(=O)C=C(C)C)[C@](C)(O)/C=C/C(=O)/C(C(=O)N(C)C)=C\C1`, the half-inhibitory concentration (IC50) in the series on SMMC-7721 was 3.67 µM; with SW480, 3300 nM; in the series with A549, 2.7 µM; in the series with HL-60, 3.34 µM; in the series with MCF7, 3.67 µM.
